Bridge positions count the residues as written; N and C are the ends. Square brackets hold non-standard residues; d marks the D form. Peptide text beside a SMILES is read from it. * marks the point of attachment. Threoninol(2S,3R) = C[C@@H](O)[C@H](CO)N*
Legend:
[1] = species on record: Rattus norvegicus; experiment: Tested for inhibition of growth hormone (GH)release from primary cultures of male rat anterior pituitary cells; format: functional, cell-based; conditions: Pituitary gland cell
[2] = target: Somatostatin receptor type 2 (Mus musculus, UniProt P30875); experiment: Tested for inhibition of radioligand binding to cloned somatostatin receptor mSSTR2b
Chain of Somatostatin receptor type 2 (P30875 whole entry): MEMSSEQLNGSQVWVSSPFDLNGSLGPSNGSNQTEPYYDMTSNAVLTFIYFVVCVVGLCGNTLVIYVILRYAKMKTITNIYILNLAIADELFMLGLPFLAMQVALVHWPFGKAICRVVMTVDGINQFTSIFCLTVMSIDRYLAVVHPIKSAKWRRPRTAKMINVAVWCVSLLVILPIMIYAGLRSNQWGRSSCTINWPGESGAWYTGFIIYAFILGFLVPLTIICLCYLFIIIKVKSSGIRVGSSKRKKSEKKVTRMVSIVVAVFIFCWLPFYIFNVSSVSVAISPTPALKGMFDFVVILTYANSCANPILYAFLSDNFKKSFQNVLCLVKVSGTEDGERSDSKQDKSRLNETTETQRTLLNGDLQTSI

[3] = target: Somatostatin receptor type 3 (Mus musculus, UniProt P30935); experiment: Tested for inhibition of radioligand binding to cloned somatostatin receptor mSSTR3
Chain of Somatostatin receptor type 3 (P30935 whole entry): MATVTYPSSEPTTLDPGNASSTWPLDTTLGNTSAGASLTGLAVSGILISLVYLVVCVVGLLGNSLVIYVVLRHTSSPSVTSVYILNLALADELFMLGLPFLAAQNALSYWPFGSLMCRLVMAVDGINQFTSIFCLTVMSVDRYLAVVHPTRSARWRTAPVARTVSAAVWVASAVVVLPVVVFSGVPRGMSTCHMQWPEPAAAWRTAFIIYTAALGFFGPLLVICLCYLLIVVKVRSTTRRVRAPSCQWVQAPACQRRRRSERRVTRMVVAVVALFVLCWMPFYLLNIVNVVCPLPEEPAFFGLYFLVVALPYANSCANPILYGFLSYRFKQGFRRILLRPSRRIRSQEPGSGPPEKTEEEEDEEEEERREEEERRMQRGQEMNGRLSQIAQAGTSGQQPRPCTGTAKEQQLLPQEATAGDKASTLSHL

[4] = target: Somatostatin receptor type 4 (Homo sapiens, UniProt P31391); experiment: Tested for inhibition of radioligand binding to cloned somatostatin receptor hSSTR4
Chain of Somatostatin receptor type 4 (P31391 whole entry): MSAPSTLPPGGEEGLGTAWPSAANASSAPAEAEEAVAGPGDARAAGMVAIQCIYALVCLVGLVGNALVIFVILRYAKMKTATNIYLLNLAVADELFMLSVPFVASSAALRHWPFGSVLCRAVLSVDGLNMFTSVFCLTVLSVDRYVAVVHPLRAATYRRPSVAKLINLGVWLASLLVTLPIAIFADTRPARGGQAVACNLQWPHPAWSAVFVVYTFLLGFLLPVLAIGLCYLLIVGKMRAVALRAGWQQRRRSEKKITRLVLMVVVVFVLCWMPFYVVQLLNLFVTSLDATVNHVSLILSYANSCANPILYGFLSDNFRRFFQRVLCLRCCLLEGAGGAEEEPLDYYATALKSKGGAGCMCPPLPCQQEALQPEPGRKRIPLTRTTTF

[5] = target: T1, Somatostatin receptor type 5 (Rattus norvegicus, UniProt P30938); experiment: Tested for inhibition of radioligand binding to cloned somatostatin receptor rSSTR5
T1 sequence (P30938 whole entry): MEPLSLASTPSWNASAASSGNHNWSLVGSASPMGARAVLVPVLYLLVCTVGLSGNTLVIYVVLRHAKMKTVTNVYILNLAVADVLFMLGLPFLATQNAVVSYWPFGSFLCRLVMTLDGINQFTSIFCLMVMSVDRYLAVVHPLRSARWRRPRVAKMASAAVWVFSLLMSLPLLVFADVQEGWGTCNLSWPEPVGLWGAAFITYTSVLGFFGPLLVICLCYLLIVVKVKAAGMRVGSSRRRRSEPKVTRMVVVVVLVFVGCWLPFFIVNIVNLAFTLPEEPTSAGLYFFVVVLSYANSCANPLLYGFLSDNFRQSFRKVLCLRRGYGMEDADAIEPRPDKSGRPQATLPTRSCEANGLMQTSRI

[6] = target: Somatostatin receptor type 5 (Homo sapiens, UniProt P35346); experiment: Tested for inhibition of radioligand binding to cloned somatostatin receptor hSSTR5
Chain of Somatostatin receptor type 5 (Homo sapiens, UniProt P35346) (P35346 whole entry): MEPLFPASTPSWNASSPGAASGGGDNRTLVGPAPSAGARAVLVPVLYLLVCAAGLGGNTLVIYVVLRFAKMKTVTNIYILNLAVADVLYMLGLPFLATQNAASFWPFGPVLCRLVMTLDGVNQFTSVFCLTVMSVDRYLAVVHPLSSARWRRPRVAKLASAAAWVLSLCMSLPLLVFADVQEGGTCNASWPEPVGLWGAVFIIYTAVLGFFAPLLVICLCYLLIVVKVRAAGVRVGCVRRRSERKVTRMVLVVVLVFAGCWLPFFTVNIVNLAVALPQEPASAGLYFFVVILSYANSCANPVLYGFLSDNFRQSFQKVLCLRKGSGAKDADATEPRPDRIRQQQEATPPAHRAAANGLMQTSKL

[7] = half-life of compound; format: ADME
Method in brief: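 Aliquots taken at 5, 15, 30, 45, 60 and 90 min were quenched in ice-cold 1 M acetic acid and centrifuged. Remaining peptide was measured by microbore RP-HPLC at 216 nm against homogenate calibration. A pseudo-first-order exponential fit gave k, and half-life = 0.693/k.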

Row | IC50 [2] | IC50 [3] | IC50 [4] | SMILES | IC50 [1] | other results
1 | > 1000 nM | > 1000 nM | > 1000 nM | C[C@@H](O)[C@@H]1NC(=O)[C@H](CCCCN)NC(=O)[C@@H](Cc2c[nH]c3ccccc23)NC(=O)[C@H](Cc2ccccc2)NC(=O)[C@@H](NC(=O)[C@H](N)Cc2ccccc2)CSC[C@@H](C(=O)O)NC1=O | > 1000 nM | –
2 | 16.6 nM | > 1000 nM | > 1000 nM | C[C@@H](O)[C@H](NC(=O)[C@@H]1CSC[C@H](NC(=O)[C@H](N)Cc2ccccc2)C(=O)N[C@@H](Cc2ccccc2)C(=O)N[C@H](Cc2c[nH]c3ccccc23)C(=O)N[C@@H](CCCCN)C(=O)N[C@@H]([C@@H](C)O)C(=O)N1)C(N)=O [listing 1 of 2 here] | – | –
3 | – | – | – | C[C@@H](O)[C@@H]1NC(=O)[C@H](CCCCN)NC(=O)[C@@H](Cc2c[nH]c3ccccc23)NC(=O)[C@H](Cc2ccccc2)NC(=O)[C@@H](N)CSC[C@@H](C(=O)O)NC1=O [listing 1 of 2 here] | > 1000 nM | –
4 | – | > 1000 nM | > 1000 nM | C[C@@H](O)[C@H]1NC(=O)[C@H](CCCCN)NC(=O)[C@@H](Cc2c[nH]c3ccccc23)NC(=O)[C@H](Cc2ccccc2)NC(=O)[C@@H](NC(=O)[C@@H](N)Cc2ccccc2)CSSC[C@H](C(=O)O)NC1=O | – | –
5 | 13.6 nM | – | – | C[C@@H](O)[C@@H]1NC(=O)[C@H](CCCCN)NC(=O)[C@@H](Cc2c[nH]c3ccccc23)NC(=O)[C@H](Cc2ccccc2)NC(=O)[C@@H](NC(=O)[C@H](N)Cc2ccccc2)CSSC[C@@H](C(=O)O)NC1=O | – | –
6 | – | – | – | C[C@@H](O)[C@H](NC(=O)[C@@H]1CSC[C@@H](NC(=O)[C@H](N)Cc2ccccc2)C(=O)N[C@H](Cc2ccccc2)C(=O)N[C@@H](Cc2c[nH]c3ccccc23)C(=O)N[C@H](CCCCN)C(=O)N[C@@H]([C@@H](C)O)C(=O)N1)C(N)=O | 70 nM | –
7 | – | – | – | C[C@H](N)C(=O)NCC(=O)N[C@H]1CSSC[C@@H](C(=O)O)NC(=O)[C@H](CO)NC(=O)[C@H]([C@@H](C)O)NC(=O)[C@H](Cc2ccccc2)NC(=O)[C@H]([C@@H](C)O)NC(=O)[C@H](CCCCN)NC(=O)[C@H](Cc2c[nH]c3ccccc23)NC(=O)[C@H](Cc2ccccc2)NC(=O)[C@H](Cc2ccccc2)NC(=O)[C@H](CC(N)=O)NC(=O)[C@H](CCCCN)NC1=O [SOMATOSTATIN] | 0.52 nM | –
8 | – | – | – | C[C@@H](O)[C@H]1NC(=O)[C@H](CCCCN)NC(=O)[C@@H](Cc2c[nH]c3ccccc23)NC(=O)[C@H](Cc2ccccc2)NC(=O)[C@@H](N)CSC[C@H](C(=O)O)NC1=O | – | IC50 [5]: 500 nM
9 | – | – | – | C[C@@H](O)[C@H](NC(=O)[C@@H]1CSC[C@H](NC(=O)[C@H](N)Cc2ccccc2)C(=O)N[C@@H](Cc2ccccc2)C(=O)N[C@H](Cc2c[nH]c3ccccc23)C(=O)N[C@@H](CCCCN)C(=O)N[C@@H]([C@@H](C)O)C(=O)N1)C(N)=O [listing 2 of 2 here] | – | IC50 [6]: 4.92 nM
10 | > 1000 nM | > 1000 nM | > 1000 nM | C[C@@H](O)[C@@H]1NC(=O)[C@H](CCCCN)NC(=O)[C@@H](Cc2c[nH]c3ccccc23)NC(=O)[C@H](Cc2ccccc2)NC(=O)[C@@H](N)CSC[C@@H](C(=O)O)NC1=O [listing 2 of 2 here] | – | –

Row | SMILES | IC50 [2] | IC50 [3] | IC50 [4] | IC50 [1] | other results
11 | C[C@@H](O)[C@H](CO)NC(=O)[C@@H]1CSSC[C@H](NC(=O)[C@H](N)Cc2ccccc2)C(=O)N[C@@H](Cc2ccccc2)C(=O)N[C@H](Cc2c[nH]c3ccccc23)C(=O)N[C@@H](CCCCN)C(=O)N[C@@H]([C@@H](C)O)C(=O)N1 (H-[dF]CF[dW]KTC-{Threoninol(2S,3R)}; disulfide 2-7) | 0.28 nM | 3 nM | – | 0.52 nM | IC50 [5]: 1.04 nM; half-life [7]: 12.5 h
